This passage reports inhibition results from ChEMBL document CHEMBL1165965, “Synthesis and structure-activity relationships of 1,2,3,4-tetrahydropyrido[2,3-b]pyrazines as potent and selective inhibitors of the anaplastic lymphoma kinase” (Bioorg Med Chem, 2010).

Bounds are passed on as bounds.

In general, inhibition refers to how much of the control response was suppressed.

The target in experiment [1] is RAC-gamma serine/threonine-protein kinase (Homo sapiens) (UniProt Q9Y243). The experiment is described as follows: Inhibition of AKT3 at 1 uM. In short, it runs like this: (§1)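 Ambit KINOMEscan screen at a single concentration across a 250–400 kinase panel, recorded as percent inhibition. Selectivity was expressed as S(90), the fraction of kinases inhibited >90%.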
Chain of RAC-gamma serine/threonine-protein kinase (Homo sapiens) (Q9Y243 whole entry): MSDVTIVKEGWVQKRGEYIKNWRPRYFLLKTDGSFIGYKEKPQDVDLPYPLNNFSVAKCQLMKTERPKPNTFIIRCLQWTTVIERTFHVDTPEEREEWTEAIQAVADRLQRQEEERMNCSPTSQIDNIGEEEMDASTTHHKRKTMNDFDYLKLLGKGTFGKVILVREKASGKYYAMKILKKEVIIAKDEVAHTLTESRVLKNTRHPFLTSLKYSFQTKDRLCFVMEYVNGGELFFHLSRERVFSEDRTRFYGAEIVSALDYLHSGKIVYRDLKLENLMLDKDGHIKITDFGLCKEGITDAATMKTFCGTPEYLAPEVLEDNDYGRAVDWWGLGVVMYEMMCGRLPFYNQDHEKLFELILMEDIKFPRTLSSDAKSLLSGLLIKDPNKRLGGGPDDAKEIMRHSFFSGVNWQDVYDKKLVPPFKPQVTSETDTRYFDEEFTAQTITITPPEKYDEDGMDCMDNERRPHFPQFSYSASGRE

Experiment [2] deals with Protein-tyrosine kinase 6 (Homo sapiens) (UniProt Q13882). The experiment is described as follows: Inhibition of BRK at 1 uM. The essentials:
as §1

For experiment [3], the target named is Dual specificity protein kinase CLK4 (Homo sapiens) (UniProt Q9HAZ1). Put plainly: Inhibition of CLK4 at 1 uM. The essentials: (§2)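 Single-concentration screen using Ambit Bioscience KINOMEscan technology across a panel of 250–400 kinases. Per-kinase inhibition from this screen was summarized as S(90), the fraction of kinases inhibited by more than 90%.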
Chain of Dual specificity protein kinase CLK4 (Homo sapiens) (Q9HAZ1 whole entry, looked up): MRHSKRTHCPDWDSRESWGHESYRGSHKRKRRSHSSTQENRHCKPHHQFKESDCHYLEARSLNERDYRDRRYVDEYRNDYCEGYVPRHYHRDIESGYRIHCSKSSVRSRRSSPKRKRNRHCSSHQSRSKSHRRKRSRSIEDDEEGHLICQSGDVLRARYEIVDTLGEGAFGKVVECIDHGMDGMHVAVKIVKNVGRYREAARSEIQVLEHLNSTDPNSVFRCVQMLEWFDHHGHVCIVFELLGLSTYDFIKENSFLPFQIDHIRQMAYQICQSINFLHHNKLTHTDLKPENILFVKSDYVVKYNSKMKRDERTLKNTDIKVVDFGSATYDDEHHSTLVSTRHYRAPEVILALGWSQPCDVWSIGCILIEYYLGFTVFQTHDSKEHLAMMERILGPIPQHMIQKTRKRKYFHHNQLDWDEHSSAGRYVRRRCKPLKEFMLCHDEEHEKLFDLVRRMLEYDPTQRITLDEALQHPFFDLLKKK
For experiment [4], the target named is Calcium/calmodulin-dependent protein kinase type II subunit gamma (Homo sapiens) (UniProt Q13555). The experiment is described as follows: Inhibition of CAMK2G at 1 uM. In short, it runs like this:
as §1

Experiment [5] has as its target Tyrosine-protein kinase Yes (Homo sapiens) (UniProt P07947). Put plainly: Inhibition of YES at 1 uM.
Experiment [6] has as its target Serine/threonine-protein kinase Nek6 (Homo sapiens) (UniProt Q9HC98). The experiment is described as follows: Inhibition of NEK6 at 1 uM.
Experiment [7] addresses T1, Serine/threonine-protein kinase ULK3 (Homo sapiens) (UniProt Q6PHR2).
T1 sequence (whole entry): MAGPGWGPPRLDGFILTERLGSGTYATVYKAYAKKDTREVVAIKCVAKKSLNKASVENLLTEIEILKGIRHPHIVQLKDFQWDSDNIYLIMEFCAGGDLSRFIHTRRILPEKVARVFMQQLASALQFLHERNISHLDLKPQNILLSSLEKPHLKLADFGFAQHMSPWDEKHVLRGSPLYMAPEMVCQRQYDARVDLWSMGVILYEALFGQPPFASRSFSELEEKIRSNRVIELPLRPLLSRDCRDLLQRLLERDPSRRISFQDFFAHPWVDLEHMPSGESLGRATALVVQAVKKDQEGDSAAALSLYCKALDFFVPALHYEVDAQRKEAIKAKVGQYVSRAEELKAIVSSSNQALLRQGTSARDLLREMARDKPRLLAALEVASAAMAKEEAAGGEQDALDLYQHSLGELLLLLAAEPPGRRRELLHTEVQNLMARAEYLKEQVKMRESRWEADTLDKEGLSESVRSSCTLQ
Put plainly: Inhibition of ULK3 at 1 uM.

Experiment [8] addresses Cyclin-dependent kinase 7 (Homo sapiens) (UniProt P50613). Put plainly: Inhibition of CDK7 at 1 uM.
Experiment [9] addresses Phosphatidylinositol 4-phosphate 3-kinase C2 domain-containing subunit beta (Homo sapiens) (UniProt O00750). The experiment is described as follows: Inhibition of PIK3C2B at 1 uM.
Experiment [10] has as its target T2, Bone morphogenetic protein receptor type-2 (Homo sapiens) (UniProt Q13873).
T2 sequence (whole entry): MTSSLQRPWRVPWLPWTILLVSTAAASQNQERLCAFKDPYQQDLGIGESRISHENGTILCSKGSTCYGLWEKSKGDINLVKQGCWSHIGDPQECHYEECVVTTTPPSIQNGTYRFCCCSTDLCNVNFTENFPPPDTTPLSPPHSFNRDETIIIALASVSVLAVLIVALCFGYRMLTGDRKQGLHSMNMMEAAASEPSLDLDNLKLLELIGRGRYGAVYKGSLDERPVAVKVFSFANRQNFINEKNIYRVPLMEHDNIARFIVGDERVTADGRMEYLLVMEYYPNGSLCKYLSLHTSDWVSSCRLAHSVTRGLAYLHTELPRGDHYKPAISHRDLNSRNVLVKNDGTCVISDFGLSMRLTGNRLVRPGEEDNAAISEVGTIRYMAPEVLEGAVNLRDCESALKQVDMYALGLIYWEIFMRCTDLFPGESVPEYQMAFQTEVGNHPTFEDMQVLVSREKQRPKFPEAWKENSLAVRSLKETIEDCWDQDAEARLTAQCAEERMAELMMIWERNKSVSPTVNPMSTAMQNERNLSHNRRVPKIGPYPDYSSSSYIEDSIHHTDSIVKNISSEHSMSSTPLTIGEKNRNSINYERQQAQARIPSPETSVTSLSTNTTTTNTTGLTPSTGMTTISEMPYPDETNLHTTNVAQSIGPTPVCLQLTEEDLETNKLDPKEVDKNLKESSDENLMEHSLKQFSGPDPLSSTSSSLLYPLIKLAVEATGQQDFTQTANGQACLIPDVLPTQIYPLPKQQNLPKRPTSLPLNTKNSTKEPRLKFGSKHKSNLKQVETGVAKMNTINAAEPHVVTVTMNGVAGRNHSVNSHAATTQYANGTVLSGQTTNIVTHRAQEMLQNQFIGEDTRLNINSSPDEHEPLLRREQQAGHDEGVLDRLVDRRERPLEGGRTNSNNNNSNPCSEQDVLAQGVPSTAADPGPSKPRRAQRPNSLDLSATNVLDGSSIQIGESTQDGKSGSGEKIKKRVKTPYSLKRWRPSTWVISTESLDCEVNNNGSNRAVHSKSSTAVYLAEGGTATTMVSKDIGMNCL
The experiment is described as follows: Inhibition of BMPR2 at 1 uM.

Experiment [11] has as its target Tyrosine-protein kinase ABL1 (Homo sapiens) (UniProt P00519). Put plainly: Inhibition of ABL1 at 1 uM. The essentials: as §1
Experiment [12] deals with T3, Mitogen-activated protein kinase kinase kinase 7 (Homo sapiens) (UniProt O43318).
T3 sequence (whole entry): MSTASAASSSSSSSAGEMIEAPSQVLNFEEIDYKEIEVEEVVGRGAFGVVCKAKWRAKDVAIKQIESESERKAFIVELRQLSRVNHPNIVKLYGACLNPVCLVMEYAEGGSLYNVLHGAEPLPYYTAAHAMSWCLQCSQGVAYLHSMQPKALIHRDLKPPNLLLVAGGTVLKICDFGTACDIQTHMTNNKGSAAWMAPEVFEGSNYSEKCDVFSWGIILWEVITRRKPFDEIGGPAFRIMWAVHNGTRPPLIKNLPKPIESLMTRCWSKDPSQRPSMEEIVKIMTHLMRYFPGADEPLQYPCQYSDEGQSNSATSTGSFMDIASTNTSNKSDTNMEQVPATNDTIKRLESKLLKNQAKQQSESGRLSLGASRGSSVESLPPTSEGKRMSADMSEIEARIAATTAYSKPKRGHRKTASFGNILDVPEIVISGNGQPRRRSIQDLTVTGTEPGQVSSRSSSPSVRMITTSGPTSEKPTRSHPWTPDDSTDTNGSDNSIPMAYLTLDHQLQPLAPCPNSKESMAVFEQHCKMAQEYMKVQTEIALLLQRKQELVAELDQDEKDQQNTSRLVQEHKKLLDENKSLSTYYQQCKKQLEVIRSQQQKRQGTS
Put plainly: Inhibition of TAK1 at 1 uM.

Experiment [13] has as its target Casein kinase II subunit alpha' (Homo sapiens) (UniProt P19784). Put plainly: Inhibition of CSNK2A2 at 1 uM. The essentials:
as §2

In experiment [14] the test system is Phosphatidylinositol 4,5-bisphosphate 3-kinase catalytic subunit alpha isoform (Homo sapiens), P42336 [E542K]. The experiment is described as follows: Inhibition of PIK3CA E542K mutant at 1 uM.
Chain of Phosphatidylinositol 4,5-bisphosphate 3-kinase catalytic subunit alpha isoform (Homo sapiens), P42336 [E542K] (P42336 whole entry E542K, canonical isoform): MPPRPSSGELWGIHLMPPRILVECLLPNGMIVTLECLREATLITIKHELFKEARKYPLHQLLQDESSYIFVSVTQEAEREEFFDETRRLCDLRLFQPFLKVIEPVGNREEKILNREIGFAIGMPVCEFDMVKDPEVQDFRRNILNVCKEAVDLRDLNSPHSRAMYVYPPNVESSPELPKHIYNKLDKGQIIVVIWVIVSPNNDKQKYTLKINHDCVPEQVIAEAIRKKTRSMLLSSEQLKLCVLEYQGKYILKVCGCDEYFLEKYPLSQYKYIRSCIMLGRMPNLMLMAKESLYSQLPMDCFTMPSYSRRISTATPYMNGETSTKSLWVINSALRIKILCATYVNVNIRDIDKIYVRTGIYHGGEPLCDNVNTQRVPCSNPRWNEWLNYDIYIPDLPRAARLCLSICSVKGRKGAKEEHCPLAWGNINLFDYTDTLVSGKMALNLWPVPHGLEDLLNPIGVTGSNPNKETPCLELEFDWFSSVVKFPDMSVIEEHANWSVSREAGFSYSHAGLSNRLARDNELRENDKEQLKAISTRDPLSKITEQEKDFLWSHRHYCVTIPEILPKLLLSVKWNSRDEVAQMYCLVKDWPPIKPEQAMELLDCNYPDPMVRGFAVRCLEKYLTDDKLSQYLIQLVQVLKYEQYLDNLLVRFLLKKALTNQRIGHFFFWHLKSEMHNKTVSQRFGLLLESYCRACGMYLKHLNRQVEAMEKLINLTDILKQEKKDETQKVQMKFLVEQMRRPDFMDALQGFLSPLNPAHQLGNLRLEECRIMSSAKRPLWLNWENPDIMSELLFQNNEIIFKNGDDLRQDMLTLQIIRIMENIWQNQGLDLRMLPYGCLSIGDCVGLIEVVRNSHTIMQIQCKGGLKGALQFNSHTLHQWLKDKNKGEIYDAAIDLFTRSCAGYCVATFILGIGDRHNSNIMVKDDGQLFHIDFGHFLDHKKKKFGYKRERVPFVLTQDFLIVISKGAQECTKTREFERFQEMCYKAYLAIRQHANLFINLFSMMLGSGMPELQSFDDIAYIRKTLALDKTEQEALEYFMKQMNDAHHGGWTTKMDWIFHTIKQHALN

Chain of Serine/threonine-protein kinase Nek6 (Homo sapiens) (Q9HC98 whole entry): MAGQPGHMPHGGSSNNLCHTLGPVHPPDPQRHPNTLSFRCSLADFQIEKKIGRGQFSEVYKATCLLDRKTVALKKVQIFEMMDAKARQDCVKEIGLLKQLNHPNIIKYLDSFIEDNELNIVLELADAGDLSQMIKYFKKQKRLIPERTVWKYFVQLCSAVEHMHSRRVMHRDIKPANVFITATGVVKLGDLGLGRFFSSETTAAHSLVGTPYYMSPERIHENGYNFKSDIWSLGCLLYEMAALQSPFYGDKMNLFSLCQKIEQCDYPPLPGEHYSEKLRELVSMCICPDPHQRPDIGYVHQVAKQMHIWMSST
Chain of Calcium/calmodulin-dependent protein kinase type II subunit gamma (Homo sapiens) (Q13555 whole entry): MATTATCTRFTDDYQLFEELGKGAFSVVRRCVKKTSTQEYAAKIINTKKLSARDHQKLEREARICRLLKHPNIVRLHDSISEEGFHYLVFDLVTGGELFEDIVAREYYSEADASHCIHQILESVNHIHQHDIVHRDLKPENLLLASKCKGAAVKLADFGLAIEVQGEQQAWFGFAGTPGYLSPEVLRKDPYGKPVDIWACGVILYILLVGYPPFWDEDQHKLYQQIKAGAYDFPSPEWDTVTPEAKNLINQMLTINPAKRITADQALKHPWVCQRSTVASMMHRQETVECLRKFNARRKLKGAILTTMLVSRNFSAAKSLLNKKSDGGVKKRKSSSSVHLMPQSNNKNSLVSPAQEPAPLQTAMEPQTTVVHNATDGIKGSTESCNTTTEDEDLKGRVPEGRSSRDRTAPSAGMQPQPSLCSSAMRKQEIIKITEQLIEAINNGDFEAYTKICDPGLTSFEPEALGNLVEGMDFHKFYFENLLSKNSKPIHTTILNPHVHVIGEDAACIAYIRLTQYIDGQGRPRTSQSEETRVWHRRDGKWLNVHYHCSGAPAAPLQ
Chain of Phosphatidylinositol 4-phosphate 3-kinase C2 domain-containing subunit beta (Homo sapiens) (O00750 whole entry, the tested form may be a part): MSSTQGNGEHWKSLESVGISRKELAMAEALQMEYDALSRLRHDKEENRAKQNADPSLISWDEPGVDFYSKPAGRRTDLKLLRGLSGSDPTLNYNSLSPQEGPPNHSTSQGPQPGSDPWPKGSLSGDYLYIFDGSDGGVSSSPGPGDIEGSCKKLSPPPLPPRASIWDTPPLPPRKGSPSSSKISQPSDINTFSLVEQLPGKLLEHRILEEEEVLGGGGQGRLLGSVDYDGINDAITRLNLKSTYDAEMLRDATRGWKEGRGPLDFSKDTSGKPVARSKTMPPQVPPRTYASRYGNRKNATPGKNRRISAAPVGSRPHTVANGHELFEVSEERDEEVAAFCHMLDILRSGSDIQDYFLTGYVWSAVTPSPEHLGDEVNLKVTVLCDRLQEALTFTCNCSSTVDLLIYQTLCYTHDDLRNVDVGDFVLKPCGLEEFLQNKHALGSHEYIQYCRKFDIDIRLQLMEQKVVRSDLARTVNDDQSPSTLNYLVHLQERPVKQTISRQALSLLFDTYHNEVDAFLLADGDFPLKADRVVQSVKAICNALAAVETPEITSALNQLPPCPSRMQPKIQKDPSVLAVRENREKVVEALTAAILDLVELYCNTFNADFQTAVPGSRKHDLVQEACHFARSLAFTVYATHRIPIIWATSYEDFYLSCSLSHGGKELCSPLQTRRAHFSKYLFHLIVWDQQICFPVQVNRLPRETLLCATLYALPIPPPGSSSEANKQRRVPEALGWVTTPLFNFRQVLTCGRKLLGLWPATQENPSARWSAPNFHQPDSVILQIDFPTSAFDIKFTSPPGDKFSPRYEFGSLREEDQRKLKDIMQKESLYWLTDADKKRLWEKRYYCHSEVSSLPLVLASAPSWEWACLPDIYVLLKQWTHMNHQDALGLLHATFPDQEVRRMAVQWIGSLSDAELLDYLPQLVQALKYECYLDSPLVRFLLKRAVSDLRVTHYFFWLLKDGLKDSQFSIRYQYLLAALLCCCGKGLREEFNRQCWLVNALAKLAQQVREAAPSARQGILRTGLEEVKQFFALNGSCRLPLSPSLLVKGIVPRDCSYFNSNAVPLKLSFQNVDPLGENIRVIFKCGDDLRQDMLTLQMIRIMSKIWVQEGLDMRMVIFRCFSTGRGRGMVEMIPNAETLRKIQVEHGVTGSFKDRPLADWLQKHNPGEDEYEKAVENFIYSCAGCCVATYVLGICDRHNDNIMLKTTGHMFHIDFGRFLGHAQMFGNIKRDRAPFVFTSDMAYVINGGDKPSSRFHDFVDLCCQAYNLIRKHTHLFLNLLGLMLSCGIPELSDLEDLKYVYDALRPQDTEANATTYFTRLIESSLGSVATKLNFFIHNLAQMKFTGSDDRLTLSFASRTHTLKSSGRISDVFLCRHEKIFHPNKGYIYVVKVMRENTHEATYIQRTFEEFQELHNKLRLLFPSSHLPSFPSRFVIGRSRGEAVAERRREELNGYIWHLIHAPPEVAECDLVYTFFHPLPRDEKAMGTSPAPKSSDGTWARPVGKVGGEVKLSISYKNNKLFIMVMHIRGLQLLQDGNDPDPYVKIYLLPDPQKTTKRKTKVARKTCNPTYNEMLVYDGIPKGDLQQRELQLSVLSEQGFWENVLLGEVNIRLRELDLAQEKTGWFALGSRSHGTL
Chain of Protein-tyrosine kinase 6 (Homo sapiens) (Q13882 whole entry, looked up): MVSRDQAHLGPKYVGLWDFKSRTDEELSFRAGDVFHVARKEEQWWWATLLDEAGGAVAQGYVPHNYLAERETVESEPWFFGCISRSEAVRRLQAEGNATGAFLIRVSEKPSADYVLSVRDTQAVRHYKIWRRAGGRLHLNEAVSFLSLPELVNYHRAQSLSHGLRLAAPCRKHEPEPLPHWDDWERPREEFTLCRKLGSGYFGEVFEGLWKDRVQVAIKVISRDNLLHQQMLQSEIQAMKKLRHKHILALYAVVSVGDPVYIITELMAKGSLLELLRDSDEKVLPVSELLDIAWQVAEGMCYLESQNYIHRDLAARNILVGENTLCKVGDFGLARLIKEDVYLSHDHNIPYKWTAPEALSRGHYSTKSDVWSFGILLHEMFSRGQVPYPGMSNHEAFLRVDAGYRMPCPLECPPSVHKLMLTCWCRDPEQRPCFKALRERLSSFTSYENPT

Take `FC(F)(F)c1ccc(Cl)cc1CN1CCNc2ncc(-c3ccnc(N4CCNCC4)c3)cc21`: the inhibition in [1], in experiment [2], in [3], in [4], in experiment [5] and in experiment [6] was under 50% throughout. Also, the inhibition in experiment [7], in experiment [8], in experiment [9], in experiment [10], in experiment [11] and in experiment [12] was under 50% each time. The inhibition in experiment [13] and in experiment [14] was under 50% each time.
Take `CN1CCN(c2ccc(-c3cnc4c(c3)N(Cc3cc(F)ccc3F)CCN4)cn2)CC1`: the inhibition in experiment [1], in experiment [2], in [3], in [4], in experiment [5] and in experiment [6] was under 50% in each case. Besides, the inhibition in experiment [7] is under 50%; in experiment [8], under 50%; in [9] it was under 50%; in experiment [10], under 50%; in [11], 59%; in experiment [12], under 50%. Further, the inhibition in experiment [13] and in experiment [14] was under 50% throughout.
Turning to `CN1CCN(c2ccc(-c3cnc4c(c3)N(Cc3cc(Cl)ccc3Cl)CCN4)cn2)CC1`, the inhibition in experiment [1], in [2], in [3], in experiment [4], in [5] and in experiment [6] was under 50% each time. The inhibition in experiment [7], in experiment [8], in [9], in [10], in experiment [11] and in experiment [12] was under 50% throughout. Also, the inhibition in experiment [13] and in [14] was under 50% each time.
As for `O=C(O)c1ccc(-c2cnc3c(c2)N(Cc2cc(Cl)ccc2C(F)(F)F)CCN3)cc1`, the inhibition in experiment [1], in experiment [2], in experiment [3], in experiment [4], in experiment [5] and in experiment [6] was under 50% throughout. The inhibition in experiment [11] and in experiment [13] was under 50% each time.
In the case of `CN1CCN(c2ccc(-c3cnc4c(c3)N(Cc3cc(Cl)ccc3C(F)(F)F)CCN4)cn2)CC1`, the inhibition in [1], in [2], in experiment [3], in experiment [4], in [5] and in experiment [6] was under 50% in each case. Also, the inhibition in experiment [7], in experiment [8], in experiment [9], in experiment [10], in experiment [11] and in experiment [12] was under 50% throughout. Besides, the inhibition in experiment [13] and in experiment [14] was under 50% in each case.
For `COC1CCN(C(=O)c2ccc(-c3cnc4c(c3)N(Cc3cc(Cl)ccc3C(F)(F)F)CCN4)cc2)CC1`, the inhibition in [1], in [2], in experiment [3], in [4], in experiment [5] and in experiment [6] was under 50% throughout. Moreover, the inhibition in experiment [11] and in experiment [13] was under 50% throughout.
Take `O=C(c1ccc(-c2cnc3c(c2)N(Cc2cc(Cl)ccc2C(F)(F)F)CCN3)cc1)N1CCC(N2CCCC2)CC1`: the inhibition in experiment [1], in experiment [2], in experiment [3], in experiment [4], in experiment [5] and in experiment [6] was under 50% each time. The inhibition in experiment [11] and in experiment [13] was under 50% each time.
With `CN1CCN(c2ccc(-c3cnc4c(c3)N(Cc3c(F)ccc(F)c3Cl)CCN4)cn2)CC1`, the inhibition in [1], in experiment [2], in [3], in experiment [4], in [5] and in experiment [6] was under 50% each time. Further, the inhibition in experiment [7] is under 50%; in [8], under 50%; in experiment [9], under 50%; in experiment [10] it was under 50%; in experiment [11], 84%; in experiment [12], under 50%. Besides, the inhibition in experiment [13] and in experiment [14] was under 50% each time.
On to `O=C(c1ccc(-c2cnc3c(c2)N(Cc2cc(Cl)ccc2C(F)(F)F)CCN3)cc1)N1CCCCC1`, for which the inhibition in [1], in experiment [2], in [3], in [4], in experiment [5] and in experiment [6] was under 50% each time. Besides, the inhibition in experiment [11] and in experiment [13] was under 50% in each case.
On to `CC(=O)N1CCN(c2cc(-c3cnc4c(c3)N(Cc3cc(Cl)ccc3C(F)(F)F)CCN4)ccn2)CC1`, for which the inhibition in experiment [1], in experiment [2], in experiment [3], in experiment [4], in [5] and in experiment [6] was under 50% throughout. Also, the inhibition in experiment [7], in [8], in experiment [9], in [10], in experiment [11] and in experiment [12] was under 50% throughout. The inhibition in [13] and in [14] was under 50% throughout.
